Values after ≈ are worked out from the molar mass of the structure shown.
How the values were obtained:
[1] = tested on: Mycobacterium tuberculosis; assay: Antimicrobial activity against multi drug-resistant Mycobacterium tuberculosis 12611 after 7 days by MABA; type: functional; settings: Mycobacterium tuberculosis, 12611, 168 h
How it was run: (§1)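 Strain H37Rv or clinical isolates grown to late log phase in 7H9-ADC-TG, washed, resuspended in PBS, filtered (8 µm) and frozen. On day 7 Tween 80 and alamar blue added, read 16–24 h later (ex 530/em 590). MIC = lowest concentration giving ≥90% fluorescence reduction versus bacterium-only controls.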

[2] = tested on: Mycobacterium tuberculosis; assay: Antimicrobial activity against multi drug-resistant Mycobacterium tuberculosis 14231 after 7 days by MABA; type: functional; settings: Mycobacterium tuberculosis, 14231, 168 h; how it was run: as §1

Row | Compound | MIC90 [1] | MIC90 [2]
1 | O=c1cc(N2CCN(Cc3ccccc3)CC2)sc2c([N+](=O)[O-])cc(C(F)(F)F)cc12 | 0.011 µg/mL (≈ 0.0245 µM) | 0.023 µg/mL (≈ 0.0512 µM)
2 | O=c1cc(N2CCN(CC3CCCCC3)CC2)sc2c([N+](=O)[O-])cc(C(F)(F)F)cc12 | < 0.002 µg/mL | < 0.002 µg/mL
3 | NNC(=O)c1ccncc1 [ISONIAZID] | 19.5 µg/mL (≈ 142 µM) | > 40 µg/mL
4 | O=c1nc(N2CCN(CC3CCCCC3)CC2)sc2c([N+](=O)[O-])cc(C(F)(F)F)cc12 [MACOZINONE] | < 0.002 µg/mL | < 0.002 µg/mL
5 | CO[C@H]1/C=C/O[C@@]2(C)Oc3c(C)c(O)c4c(O)c(c(/C=N/N5CCN(C)CC5)c(O)c4c3C2=O)NC(=O)/C(C)=C\C=C\[C@H](C)[C@H](O)[C@@H](C)[C@@H](O)[C@@H](C)[C@H](OC(C)=O)[C@@H]1C [RIFAMPIN] | > 40 µg/mL | > 40 µg/mL

— ChEMBL document CHEMBL4382210, “Identification of novel benzothiopyranone compounds against Mycobacterium tuberculosis through scaffold morphing from benzothiazinones” (Eur J Med Chem, 2018)
